Experimental data: PubChem BioAssay
Values without a mark were called inactive. Records with an inconclusive call do not appear. Active and inactive are the calls of the source.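 How the source made its calls, unless noted: active means growth inhibition above 25% in both replicates, a cutoff set 3 SD above the mean; inconclusive means above 25% in only one replicate; inactive means the rest.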

Assays:
[1] = OD615 S. cerevisiae growth inhibition, permissive medium, pilot counter-assay, permissive growth control for S. cerevisiae lifespan shortening project (AID 705); conditions: OD615, 24 h, at 10 µM, stronger effect = higher value
Outline: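 System: Engineered DeaD yeast | Buffer or medium: SC raffinose/galactose permissive medium | Doses: 10 µM single dose, 0.25% DMSO | Times: 24 h exposure, 30 °C | Measured by: OD615 turbidity read | Read-out: Yeast growth inhibition indicated by reduced 24 h OD615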

[2] = Restrictive medium S. cerevisiae growth inhibition, OD615, pilot screen of yeast lifespan reduction project, restrictive growth control (AID 706;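 active means growth inhibition above a set limit, 3 SD over mean compound inhibition, in both replicates, cut at about 43% in these data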;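 further: modified DeaD lifespan yeast strain shifted to restrictive glucose medium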); conditions: OD615, 48 h, at 10 µM, stronger effect = higher value
Outline: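 Assay system: engineered S. cerevisiae DeaD strain; Buffer or medium: CSMM-D glucose medium; Dosing: 10 µM compound, 0.25% DMSO; Times: cell pre-growth 4 h, compound exposure 48 h, 30 °C; Detection: absorbance (optical density) measured at 615 nm.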

[3] = viability gain of MRP-1-high H69AR cells under doxorubicin, pilot screen, MRP-1 activator project, CellTiter-Glo, duplicate (AID 807;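 active means viability increase at or above a cutoff of the median across tested compounds plus 3 SD, cut at about 8.5% in these data, passing the limit was not always enough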;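 further: compound pretreatment 18-22 h then 72 h combined with doxorubicin; 0% = doxorubicin alone and 100% = vehicle without doxorubicin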); conditions: H69AR viability with doxorubicin, CellTiter-Glo luminescence; at 10 µM; stronger effect = higher value
[4] = growth suppression of beta-catenin knockout HCT116, pilot screen, human colon tumor cells (AID 823;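 active means cell viability at or below a set limit in both duplicate runs, the limit being the all-compound median minus 4 SD, cut at about 23% in these data, passing the limit was not always enough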;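 further: 0% = wells killed by 20 µM Hyamine and 100% = untreated DMSO cell wells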); conditions: CellTiter-Glo, 60 h, at 10 µM, stronger effect = lower value
[5] = growth suppression of PTEN-deleted HCT116, pilot screen, cell-based, HCT116 clonal line, CellTiter-Glo (AID 824;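 active means viability at or below 27.92% in each of two runs, the all-compound median minus 4 SD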;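 further: 0% = 20 µM Hyamine control and 100% = vehicle cell control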); conditions: 60 h, at 10 µM, stronger effect = lower value
[6] = inhibitors of the yeast RAM network, pilot screen, dse1pr::URA3 reporter, 5-FOA selection (AID 869;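 active means inhibition over a set limit, the all-compound mean plus 3 SD, in both replicate runs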;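 further: 0% = DMSO wells with no growth and 100% = 10 µM 1-NA-PP1 with full growth; RAM network block rescues cells from 5-FOA so hits raise OD615 growth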); conditions: S. cerevisiae dse1pr::URA3 5-FOA growth, OD615, 2 d; at 10 µM; stronger effect = higher value; strain carries analog-sensitive mutant Cbk1 kinase
[7] = RAM signaling pathway blockade in yeast – S. cerevisiae, Pdr1DBD-CYC8 efflux-inhibited sensitized strain, primary screen (AID 1298;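 active means RAM network inhibition above 8.4% in each of two replicates, 3 SD over the compound average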;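 further: 0% = DMSO untreated cells without growth and 100% = 10 µM 1-NA-PP1 full growth; higher means more yeast growth rescued from 5-FOA killing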); conditions: S. cerevisiae cbk1-as DSE1-URA3 strain, 5-FOA growth OD615, 2 d; at 50 µM; stronger effect = higher value

SMILES	growth inhibition [1]	growth inhibition [2]	viability increase [3]	viability [4]	viability [5]	inhibition [6]	RAM network inhibition [7]
Cn1c(Cn2c(=O)sc3ccccc32)nnc1SCc1cccnc1	-3.75%	2.86%	-1.44%	96.6%	97.1%	1.83%	5.33%
Cc1ccc(N2CC(c3nc4ccccc4[nH]3)CC2=O)c(C)c1 (configuration not stated)	-14.1%	-17%	0.06%	107%	94.4%	1.45%	0.01%
COc1ccc(-n2c(Cc3cc(=O)[nH]c(=O)[nH]3)nnc2SCC(=O)Nc2ccccc2)cc1	5.82%	3.9%	0.25%	105%	98.7%	0.48%	2.13%
O=S(=O)(NCCCN1CCN(c2ccccc2F)CC1)c1cccc2cccnc12	-1.96%	6.3%	-2.92%	77.9%	77.4%	0.97%	5.43%
CCCC12CN3CC(CCC)(CN(C1)C3C(O)C(O)C(O)CO)C2=O (configuration not stated)	4.31%	7.78%	0.62%	99.7%	100%	1.27%	3.47%
COc1nc(NCCC2=CCCCC2)nc(OC)n1	-12.2%	2.74%	2.72%	98.6%	99.4%	0.235%	3.01%
CCS(=O)(=O)NCC(c1cccnc1)N1CCN(c2ccccc2OC)CC1 (configuration not stated)	-2.57%	-3.32%	-0.33%	98.3%	105%	1.11%	3.37%
CCOC(=O)C1Cn2c(nc3c(c2=O)C(C)(CC)Cc2ccccc2-3)S1 (configuration not stated)	-4.55%	5.55%	-2.18%	82.1%	77.7%	1.5%	3.03%
CCOCC(=O)NCc1ccc2c(c1)cc(C)n2C	-13.8%	-14%	-1.45%	103%	97.3%	0.65%	0.21%
CC1CCCCN1CCNC(=O)c1cc2c(=O)n(C)c3ccccc3c2n1C (configuration not stated)	-12.9%	-9.04%	-6.71%	78.9%	72.7%	2.5%	1.31%
Cc1ccc(S(=O)(=O)N(C)CCCC(=O)N2CCOCC2)cc1	-17.3%	-6.47%	-1.27%	101%	96.1%	1.17%	3.03%
c1ccc(OCCSc2ncnc3nc[nH]c23)cc1	3.62%	15.4%	-0.26%	93.3%	87.4%	1.73%	3.23%
COc1ccc(Nc2ncnc3c2oc2ccccc23)cc1	-9.29%	16.5%	-2.52%	92.5%	92%	-0.035%	4.44%
O=C(c1cc2ccccc2cc1OCC(O)CN1CCCCC1)N1CCCCC1 (configuration not stated)	2.48%	0.51%	-4.18%	86.6%	83.5%	0.285%	-0.89%
O=C(Nc1nnc(-c2ccc(Cl)s2)o1)C1CCCCC1	-14.7%	-4.65%	-4.45%	68.4%	63.2%	3.44%	3.62%
COc1ccc(OC)c(N(CC(=O)Nc2ccc3c(c2)OCCO3)S(C)(=O)=O)c1	-6.81%	-3.32%	-2.52%	92.4%	89.8%	0.825%	3.49%
Cc1c(NC(=O)c2ccc(F)cc2)c(=O)n(-c2ccccc2)n1C	-15.9%	-7.79%	-2.08%	106%	96.6%	1.34%	1.21%
COc1cccc(C(=O)NC2CC3CCCC(C2)N3CC(=O)Nc2ccc(N(C)C)cc2)c1 (configuration not stated)	-14.1%	-14.7%	-0.9%	85.4%	87.8%	0.955%	1.97%

SMILES	growth inhibition [1]	growth inhibition [2]	viability increase [3]	viability [4]	viability [5]	inhibition [6]	RAM network inhibition [7]
CCCCNc1ncnc2c1cnn2-c1ccc(Cl)cc1	-7.84%	-18.1%	-6.6%	17.3% (active)	20.4% (active)	0.835%	5.62%
O=C1CCCCC(=O)N(c2ccccc2)c2ccccc21	-9.64%	-15%	-3.3%	95.9%	95.6%	1.74%	5.34%
CSc1cccc(NC(=O)CN(c2ccc(C)cc2C)S(C)(=O)=O)c1	-12.5%	-9.39%	-1.07%	76.8%	67.8%	1.02%	2.43%
Cc1ccnc(SCCn2c(N(C)Cc3ccccc3)nc3c2c(=O)n(C)c(=O)n3C)n1	-15.3%	-13%	-0.84%	93.3%	88.7%	-0.475%	5.55%
O=C(NCS(=O)(=O)c1ccccc1)c1ccccc1	-15.4%	-4.22%	-0.04%	101%	101%	0.675%	1.79%
CCN1CCN(C(C(=O)NC2CCCC2)c2ccc(Cl)cc2)CC1 (configuration not stated)	-14.8%	0.47%	-4.44%	93.9%	93.1%	1.02%	3.71%
CC(=O)CCC(=O)NCCc1ccccc1F	-5.29%	9.55%	0.02%	94.8%	97.2%	0.02%	0.25%
CCc1cccc(NC(=O)CS(=O)Cc2nc(-c3ccc(C)cc3)oc2C)c1 (configuration not stated)	9.24%	24.4%	-1.87%	96.1%	87.1%	1.46%	3.37%
COC(=O)c1ccccc1NS(=O)(=O)c1cn(C)c(=O)n(C)c1=O	-1.82%	-6.46%	-1.59%	101%	92.6%	0.585%	1.2%
COc1ccc(N(CC(=O)Nc2cc(OC)ccc2OC)S(=O)(=O)c2c(C)nn(C)c2C)cc1	-7.47%	-15.8%	-4.82%	95.6%	81%	1.36%	0.21%
CCOc1ccccc1NC(=O)CN1C(=O)COc2ccc(Cl)cc21	-16.8%	-11.8%	-1.27%	91.7%	84.2%	4.02%	5.69%
Cc1nccc2[nH]c(=O)c(C(=O)NC3CCN(Cc4ccccc4)CC3)cc12	-0.105%	-8.34%	-3.81%	104%	93.9%	1.82%	7.9%
CCOC(=O)c1ccc(N2C(=O)CC(N3CCN(Cc4ccccc4)CC3)C2=O)cc1 (configuration not stated)	-18.6%	-15.4%	0.7%	101%	103%	0.175%	2.65%
CCN1CCN(c2cc(C)c3cc(NC(=O)Cc4ccc(OC)c(OC)c4)ccc3n2)CC1	-15.9%	-16.5%	-5.64%	75.5%	77.2%	3.25%	-0.95%
CCOC(=O)c1[nH]c(C)c(C(=O)N(CC)CC)c1C	-10.8%	-5.69%	0.21%	97%	107%	1.27%	-0.57%
Cc1ccc(C(c2sc3ncnn3c2O)N2CCCCC2)cc1 (configuration not stated)	-12.7%	-15.6%	1.87%	92.9%	101%	0.04%	-0.37%
CCOC(=O)c1sc(NC(=O)c2ccc(Cl)s2)cc1C	-0.47%	-4.72%	0.81%	105%	94.9%	2.33%	5.22%
CCOc1ccc(-n2c(SC(C)C(=O)OC)nc3c(c2=O)SCC3)cc1 (configuration not stated)	-6.67%	-19.6%	-1.08%	89.6%	92.2%	0.355%	5.59%
